Results of several laboratories.
Lines come from different studies, so protocols differ.
Target: Vasopressin V1a receptor (AVPR1A, Homo sapiens, UniProt P37288)

SMILES | read-out | method | tested at | endpoint | value
O=C(Nc1cccnn1)N1CCN([C@@H]2CCOc3cc(C(F)(F)F)ccc32)CC1 | ligand displacement | – | 20 µM | inhibition | 5%
Clc1ccc2c(C3CCN(CCc4c[nH]c5ccccc45)CC3)c[nH]c2c1 | ligand displacement | radioligand | 10 µM | inhibition | 2%
COCc1c(-c2cc3cc(C)cc(OC)c3s2)c2c(N)ncnn2c1CN1CCNC(=O)C1 | ligand displacement | radioligand | 10 µM | inhibition | -11%
C[C@H](C(=O)N[C@H]1COc2ccccc2[C@@H]1S(C)(=O)=O)c1ccc(F)cc1 | cell-free assay | – | 10 µM | inhibition | -23%
Nc1ncc(-c2nc(N3CCOCC3)nc(N3CCOCC3)n2)c(C(F)F)n1 | cell-free assay | radioligand | 10 µM | remaining signal | 104%
c1ccc(C(NCCNC(c2ccccc2)c2ccccc2)c2ccccc2)cc1 | cell-free assay | – | 10 µM | inhibition | -1%
CN(CCN1CCC(OC(=O)Nc2ccccc2-c2ccccc2)CC1)C(=O)c1ccc(CN2CCC(C(N)=O)CC2)cc1 | ligand displacement | radioligand | 1 µM | inhibition | 5%
CCN(CC)CCCC[C@H](NC(=O)[C@H](CC(C)C)NC(=O)[C@H](C)NC(=O)[C@H](Cc1ccccc1)NC(=O)c1ccc(C(C)(C)C)cc1)C(=O)N[C@@H](CO)C(=O)OC | ligand displacement | radioligand | 10 µM | remaining binding | 14.6%
COc1ccc(S(=O)(=O)N2CCCCC2)cc1C | ligand displacement | radioligand | 10 µM | inhibition | < 30%
